In brackets after ≈: the same amount, converted by molar mass.
How the values were obtained:
[1] = Cytotoxicity against human LUC1 cells after 2 to 4 days by SRB assay; type: functional; conditions: read-out: ED50 (the source's name)
Method in brief: (§1)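 Test compounds in 10% DMSO added to cell suspensions and incubated 2–4 days at 37° (100% humidity, 5% CO2). Cells fixed with cold 50% TCA for 1 h at 4°, stained with sulforhodamine B, washed with 1% HOAc and solubilized in 10 mM Tris base. OD read at 515 nm; percent growth calculated relative to controls. Top concentration tested 20 μg/ml.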

LNCaP = assay: Cytotoxicity against human LNCAP cells after 2 to 4 days by SRB assay; type: functional; conditions: read-out: ED50 (the source's name); method in brief: as §1
[2] = Cytotoxicity against human BCA1 cells after 2 to 4 days by SRB assay; type: functional; conditions: read-out: ED50 (the source's name); method in brief: as §1
[3] = (§2) Displacement of [3H]vinblastine from p-glycoprotein in multidrug-resistant human KBV1 cell membrane vesicles by liquid scintillation counting; type: cell membranes
Method in brief: (§3)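 Membrane vesicles were made from KB-V1 cells by homogenization, a 35% sucrose cushion and 100,000 × g pelleting. Incubated 20 min at room temperature, then filtered onto BSA-prewashed glass fiber. Nonspecific binding taken with 1 mM unlabeled vinblastine. Read by scintillation counting and expressed as percent.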

[4] = Cytotoxicity against drug-sensitive human KB3 cells after 2 to 4 days by SRB assay; type: functional; conditions: read-out: ED50 (the source's name); method in brief: as §1
P388 = assay: Cytotoxicity against mouse P388 cells after 2 to 4 days by SRB assay; type: functional; conditions: read-out: ED50 (the source's name); method in brief: as §1
[5] = Cytotoxicity against multidrug-resistant human KBV1 cells after 2 to 4 days by SRB assay in absence of vinblastine; type: functional; conditions: KB-V1, read-out: ED50 (the source's name)
Method in brief: (§4)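 SRB growth assay on KB-V1 cells (compounds in 10% DMSO, 2–4 days at 37°, 5% CO2, TCA fixation, OD 515 nm, percent growth versus controls). Cells were given a range of compound concentrations, either alone or together with 1 μg/ml vinblastine.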

ZR-75-1 = assay: Cytotoxicity against human ZR-75-1 cells after 2 to 4 days by SRB assay; type: functional; conditions: read-out: ED50 (the source's name); method in brief: as §1
Col2 = assay: Cytotoxicity against human Col2 cells after 2 to 4 days by SRB assay; type: functional; conditions: read-out: ED50 (the source's name); method in brief: as §1
[6] = Cytotoxicity against multidrug-resistant human KBV1 cells after 2 to 4 days by SRB assay in presence of vinblastine; type: functional; conditions: KB-V1, read-out: ED50 (the source's name); method in brief: as §4
SK-MEL-2 = assay: Cytotoxicity against human SK-MEL-2 cells after 2 to 4 days by SRB assay; type: functional; conditions: read-out: ED50 (the source's name); method in brief: as §1
A-431 = assay: Cytotoxicity against human A431 cells after 2 to 4 days by SRB assay; type: functional; conditions: read-out: ED50 (the source's name); method in brief: as §1
KBV1 = assay: as §2; type: cell membranes; method in brief: as §3
[7] = Cytotoxicity against multidrug-resistant human KBV1 cells at 1 ug/mL after 2 to 4 days by SRB assay in presence of vinblastine; type: functional; conditions: KB-V1, read-out: ED50 (the source's name)

IC50 [3] [µg/mL] | Compound | EC50 [1] [µg/mL] | EC50 (LNCaP) [µg/mL] | EC50 [2] [µg/mL] | EC50 [4] [µg/mL] | EC50 (P388) [µg/mL] | EC50 [5] [µg/mL] | EC50 (ZR-75-1) [µg/mL] | EC50 (Col2) [µg/mL] | EC50 [6] [µg/mL] | EC50 (SK-MEL-2) [µg/mL] | EC50 (A-431) [µg/mL] | ED50 (KBV1) | EC50 [7] [µg/mL]
> 160 | COC[C@@H]1Cc2cc(OC)c3c(c2[C@H](c2ccc(OC)c(OC)c2)[C@H]1COC)OCO3 [HYPOPHYLLANTHIN] | > 20 | > 20 | > 20 | > 20 | > 20 | > 20 | > 20 | > 20 | 3.8 | > 20 | > 20 | – | –
28 (≈ 66.9 µM) | COC[C@H](Cc1ccc(OC)c(OC)c1)[C@H](COC)Cc1ccc(OC)c(OC)c1 [PHYLLANTHIN] | > 20 | > 20 | > 20 | > 20 | > 20 | 9 (≈ 21.5 µM) | > 20 | > 20 | – | > 20 | > 20 | Dose-dependent effect | 2.1

— ChEMBL document CHEMBL1147340, “1H- and 13C-nmr assignments of phyllanthin and hypophyllanthin: lignans that enhance cytotoxic responses with cultured multidrug-resistant cells” (J Nat Prod, 1993)
